Screening data (PubChem BioAssay)
HKDC1 inh: inhibitors of human hexokinase HKDC1 | Q2TB90 | recombinant HKDC1, G6PDH/diaphorase resazurin coupled fluorescence | inhibition, % at 20 µM | 340,000 tested, 0.16% active | AID 493160;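 active = inhibition above about 35% when tested at 20 µM, limit read from the data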;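 note: plate controls were DMSO wells with enzyme for no effect and DMSO wells lacking enzyme for full effect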
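Test system: recombinant HKDC1 (HK5) hexokinase enzyme, produced in-house / Doses: 20 µM test compound, 1% DMSO / Timing: 90 min, room temperature / Detection: G6PDH/diaphorase-coupled fluorescence, 1 mM NADP, 100 µM resazurin, 525/613 nm / Control set: DMSO wells with and without enzyme mix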
PHOSPHO1 block: blocks human PHOSPHO1 phosphatase activity | 290,000 tested, 1.1% active | recombinant PHOSPHO1, absorbance phosphatase assay | inhibition, % at 13.3 µM | Q8TCT1; in the data active = inhibition above about 60%
Target sequence (Q8TCT1 whole entry, looked up): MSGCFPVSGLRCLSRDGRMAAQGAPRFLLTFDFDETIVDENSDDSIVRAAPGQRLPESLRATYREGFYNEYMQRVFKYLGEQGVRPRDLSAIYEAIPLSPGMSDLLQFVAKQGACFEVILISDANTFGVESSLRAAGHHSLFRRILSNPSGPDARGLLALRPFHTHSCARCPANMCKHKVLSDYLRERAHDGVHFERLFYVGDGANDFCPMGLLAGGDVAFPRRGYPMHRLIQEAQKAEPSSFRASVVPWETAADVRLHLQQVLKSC
EP2 mod: modulators of human EP2 prostaglandin E2 receptor; P43116; EP2-expressing cells, cAMP HTRF FRET, PGE2 co-stimulation; induction, % at 25 µM; 260,000 tested, 0.83% active;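 active = compounds whose cAMP rise, as percent of the full-agonist control response, exceeds 60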;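 note: rat C6 glioma line stably carrying human EP2 under a CMV promoter; the protocol text gives 20 µM as final concentration; 100% = response of wells given 1 µM PGE2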
Target sequence (P43116 whole entry, looked up): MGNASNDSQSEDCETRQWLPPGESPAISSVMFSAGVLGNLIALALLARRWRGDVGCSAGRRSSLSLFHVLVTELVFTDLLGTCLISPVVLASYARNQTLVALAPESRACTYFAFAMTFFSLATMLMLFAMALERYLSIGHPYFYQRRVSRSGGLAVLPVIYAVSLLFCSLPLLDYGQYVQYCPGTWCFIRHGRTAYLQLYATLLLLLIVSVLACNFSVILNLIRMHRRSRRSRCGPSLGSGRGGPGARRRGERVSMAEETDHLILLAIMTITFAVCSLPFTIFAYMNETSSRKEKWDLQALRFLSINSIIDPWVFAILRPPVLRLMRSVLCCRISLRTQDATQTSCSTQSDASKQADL
PGE2 EP2 inh: blocks the human prostaglandin E2 receptor EP2; C6 glioma cells expressing human EP2, cAMP TR-FRET; cells stimulated with saturating PGE2; 260,000 tested, 0.52% active; inhibition, % at 25 µM; P43116; AID 1422;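 active = percent inhibition above 40 after rounding to a whole number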;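 note: rat C6 glioma host cells with rolipram phosphodiesterase inhibitor present; the protocol text gives 20 µM as final concentration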
PfGluPho inh: PfG6PD (Plasmodium falciparum) enzyme inhibition | PfGluPho enzyme, NADPH resazurin-diaphorase fluorescence | AID 504690 | inhibition, % at 20 µM | 350,000 tested, 0.78% active;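 active = inhibition reaching at least a set limit at 20 µM in the primary screen, cut at about 59% in these data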;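 note: 0% = DMSO wells with substrate and 100% = DMSO wells lacking glucose-6-phosphate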
Tb hexokinase: T. brucei hexokinase 1 inhibition; recombinant TbHK1, G6PDH-coupled NADH A340; inhibition, % at 10 µM; 220,000 tested, 0.11% active;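 active = inhibition of 50% or more in the single-dose primary screen; inactive = inhibition below 50%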
The depositor's hits bear a star. This is a sample that favours compounds with a hit; in the whole collection about 2.5% have one here.

What do the screens show for `O=C(Cn1nc(-c2cccs2)n(-c2ccncc2)c1=O)NC1CCCC1`?
EP2 mod: 9.5; PGE2 EP2 inh: 9.3

How did CC(=O)c1sccc1NC(=O)c1ccccc1C(=O)O do in these assays?
HKDC1 inh: 0.7; PHOSPHO1 block: 16.0; EP2 mod: 85.5*; PGE2 EP2 inh: 14.2; PfGluPho inh: -7.5; Tb hexokinase: 22.8

Results for O=C(N/N=C/c1cccc(O)c1)c1cc(-c2ccc3c(c2)OCO3)n[nH]1 ?
HKDC1 inh: -5.2; PHOSPHO1 block: 11.6; EP2 mod: -76.6; PGE2 EP2 inh: 64.2*; PfGluPho inh: 24.7; Tb hexokinase: -5.5

What do the screens show for `O=C(c1ccc(F)cc1)N1CCCC(c2nc(-c3ccncc3)no2)C1` (stereo not drawn)?
HKDC1 inh: -4.3; PfGluPho inh: -0.4

What do the screens show for `CC(C)(C)NC(=O)CN(C(=O)CCC(=O)Nc1nccs1)c1cccc(C(F)(F)F)c1`?
HKDC1 inh: 1.6; PHOSPHO1 block: 60.0*; PfGluPho inh: 6.7

Results for Cc1cccc(C(=O)NC2CCN(CC(=O)Nc3cccc4ccccc34)CC2)c1 ?
EP2 mod: -73.8; PGE2 EP2 inh: 12.1

How did CS(=O)(=O)c1ccc(-c2cn3cc(C(=O)O)ccc3n2)cc1 do in these assays?
HKDC1 inh: -7.8; PHOSPHO1 block: 60.9*; EP2 mod: 23.6; PGE2 EP2 inh: 8.2; PfGluPho inh: -9.4; Tb hexokinase: -9.0

How did COc1ccc(CCNC(=S)Nc2ccc(S(=O)(=O)Nc3ncccn3)cc2)cc1OC do in these assays?
HKDC1 inh: -2.7; PHOSPHO1 block: 67.2*; PfGluPho inh: -8.6

How did Cc1ccc(C2C(C#N)=C(N)SC(N)=C2C#N)o1 do in these assays?
PHOSPHO1 block: 101.9*; EP2 mod: 48.4; PGE2 EP2 inh: 21.1; Tb hexokinase: -27.2

What do the screens show for `S=c1[nH]ncn1/N=C/c1ccccn1`?
HKDC1 inh: -7.0; PHOSPHO1 block: 97.9*; EP2 mod: 14.6; PGE2 EP2 inh: 5.8; PfGluPho inh: 2.5; Tb hexokinase: -14.9

What do the screens show for `CCOC(=O)CCCc1sc(N)nc1-c1[nH]c(=O)[nH]c1C`?
HKDC1 inh: 6.3; PHOSPHO1 block: 87.5*; EP2 mod: -7.3; PGE2 EP2 inh: 0.0; PfGluPho inh: 44.9; Tb hexokinase: 4.2

What do the screens show for `O=C1CCCc2c1sc1nc3n(c(=O)c21)CCCCC3`?
HKDC1 inh: 0.8; PHOSPHO1 block: 10.1; EP2 mod: 4.9; PGE2 EP2 inh: 9.6; PfGluPho inh: 4.9; Tb hexokinase: -4.7

What do the screens show for `COc1ccc2c(CN(CCCn3ccnc3)Cc3ccc(C)s3)c[nH]c2c1`?
EP2 mod: -19.7; PGE2 EP2 inh: 5.2

How did CCS(=O)(=O)c1ccc(O)c(NC(=O)Nc2ccc(C(C)(C)C)cc2)c1 do in these assays?
HKDC1 inh: 1.5; PHOSPHO1 block: 8.1; EP2 mod: -29.8; PGE2 EP2 inh: 5.4; PfGluPho inh: 8.9; Tb hexokinase: -3.3

Results for CCOc1ccc(OCC)c(NC(=O)CSc2nc(N)cc(N)n2)c1 ?
EP2 mod: -29.1; PGE2 EP2 inh: 17.9

What do the screens show for `Cc1ccccc1OC(=O)n1c(=S)oc2cc(Cl)ccc21`?
HKDC1 inh: 4.1; PHOSPHO1 block: 102.7*; EP2 mod: 24.7; PGE2 EP2 inh: 9.5; PfGluPho inh: -7.4; Tb hexokinase: -3.6

Results for Cc1ccc(-c2csc(NC(=O)CCNC(=O)c3ccc(Cl)cc3)n2)cc1 ?
HKDC1 inh: -8.1; PHOSPHO1 block: 42.1; EP2 mod: 11.6; PGE2 EP2 inh: 7.3; PfGluPho inh: 4.1; Tb hexokinase: -0.4

What do the screens show for `CCOC(=O)c1c(-c2ccc(OC)c(OC)c2)csc1NC(=O)CCCl`?
EP2 mod: 30.3; PGE2 EP2 inh: 7.4

What do the screens show for `NC(=O)c1cc[n+](CC2=C(C(=O)O)N3C(=O)[C@@H](NC(=O)C(c4ccccc4)S(=O)(=O)[O-])[C@H]3SC2)cc1` (stereo partly drawn)?
HKDC1 inh: 13.4; PHOSPHO1 block: 1.1; EP2 mod: 19.4; PGE2 EP2 inh: 9.4; PfGluPho inh: 71.4*; Tb hexokinase: 3.5

What do the screens show for `O=C(c1cccc2ccccc12)N1CCN=C1SCc1ccc([N+](=O)[O-])cc1`?
HKDC1 inh: -3.9; PHOSPHO1 block: -18.9; EP2 mod: 29.7; PGE2 EP2 inh: 8.0; PfGluPho inh: -0.7; Tb hexokinase: 1.7

Results for Cc1ccc(NC(=O)CSc2ccc(-c3cccnc3)nn2)c(C)c1 ?
HKDC1 inh: 3.1; PHOSPHO1 block: 72.8*; PfGluPho inh: 1.0

What do the screens show for `O=c1[nH]c2cc3c(cc2cc1C(c1nnnn1C1CCCC1)N1CCN(c2ccccc2)CC1)OCO3` (stereo not drawn)?
EP2 mod: -16.5; PGE2 EP2 inh: 7.4

What do the screens show for `CC(=O)c1c(-c2ccc(C)cc2)nc2c3ccccc3ccn12`?
HKDC1 inh: -1.4; PHOSPHO1 block: 64.3*; EP2 mod: -33.1; PGE2 EP2 inh: 3.1; PfGluPho inh: 10.7; Tb hexokinase: -2.0

Results for CCc1nnc(SCCSc2nnc(CC)n2N)n1N ?
HKDC1 inh: 0.7; PHOSPHO1 block: 28.4; EP2 mod: 16.8; PGE2 EP2 inh: 5.5; PfGluPho inh: -10.8; Tb hexokinase: -2.0

Results for c1ccc(-c2csc(NC3=NCCCCC3)n2)cc1 ?
HKDC1 inh: -11.2; PHOSPHO1 block: -3.5; EP2 mod: -0.6; PGE2 EP2 inh: 13.1; PfGluPho inh: -5.7; Tb hexokinase: -14.6

What do the screens show for `CC(C)Cn1cnc2c(SCc3ccc(Cl)cc3Cl)nc(N)nc21`?
EP2 mod: -2.7; PGE2 EP2 inh: 52.5*

How did C/C(Cl)=C\Cn1c(NCc2ccc(C)cc2)nc2c1c(=O)n(C)c(=O)n2C do in these assays?
EP2 mod: -12.7; PGE2 EP2 inh: 10.5

Results for CC(C)(C)Nc1c(-c2ccc(O)cc2)nc2cnccn12 ?
EP2 mod: -36.6; PGE2 EP2 inh: 7.1

What do the screens show for `CCC(=O)N1CCN(c2ccc(NC(=O)c3ccc(Cl)cc3)cc2)CC1`?
EP2 mod: 16.1; PGE2 EP2 inh: 12.9

What do the screens show for `Cn1cnc([N+](=O)[O-])c1Sc1ncccc1N`?
HKDC1 inh: 5.8; PHOSPHO1 block: 101.6*; EP2 mod: 16.8; PGE2 EP2 inh: 8.8; PfGluPho inh: -6.2; Tb hexokinase: -16.1

How did COCC(=O)N1CCCC(C(=O)c2ccc(-c3ccccc3)c(F)c2)C1 (stereo not drawn) do in these assays?
HKDC1 inh: -4.0; PHOSPHO1 block: 62.8*; EP2 mod: -24.9; PGE2 EP2 inh: 0.7; PfGluPho inh: -0.8; Tb hexokinase: 3.3

What do the screens show for `CC(C)Oc1ccc(C(=O)Nc2ccc(N(C)C)cc2)cc1`?
HKDC1 inh: 1.4; PHOSPHO1 block: 76.4*; EP2 mod: -8.9; PGE2 EP2 inh: 16.0; PfGluPho inh: 39.4; Tb hexokinase: 1.6

What do the screens show for `Oc1ccccc1-c1nc2ccccn2c1NC1CCCC1`?
EP2 mod: 36.4; PGE2 EP2 inh: 16.4
